Legend:
[1] = biological target: T1, Bombesin receptor subtype-3 (Homo sapiens) (UniProt P32247); assay: Agonistic activity at human BRS3 expressed in HEK293AEO at 10 uM cells by aequorin bioluminescence assay relative to dY peptide; type: functional, cell-based
T1 sequence (whole entry): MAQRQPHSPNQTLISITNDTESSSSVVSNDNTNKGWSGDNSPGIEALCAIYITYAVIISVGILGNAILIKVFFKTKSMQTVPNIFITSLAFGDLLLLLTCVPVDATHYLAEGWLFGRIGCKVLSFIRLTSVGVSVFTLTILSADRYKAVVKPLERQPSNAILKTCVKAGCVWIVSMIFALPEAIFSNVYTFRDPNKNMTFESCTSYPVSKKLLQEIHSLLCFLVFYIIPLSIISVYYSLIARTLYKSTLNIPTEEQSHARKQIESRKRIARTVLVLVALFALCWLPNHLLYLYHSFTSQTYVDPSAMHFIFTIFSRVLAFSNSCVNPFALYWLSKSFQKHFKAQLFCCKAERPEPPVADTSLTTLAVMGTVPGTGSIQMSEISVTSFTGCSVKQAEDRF

[2] = biological target: T2, Bombesin receptor subtype-3 (Mus musculus, UniProt O54798); assay: Agonistic activity at mouse BRS3 expressed in HEK293AEO cells by aequorin bioluminescence assay; type: functional, cell-based
T2 sequence (O54798 whole entry): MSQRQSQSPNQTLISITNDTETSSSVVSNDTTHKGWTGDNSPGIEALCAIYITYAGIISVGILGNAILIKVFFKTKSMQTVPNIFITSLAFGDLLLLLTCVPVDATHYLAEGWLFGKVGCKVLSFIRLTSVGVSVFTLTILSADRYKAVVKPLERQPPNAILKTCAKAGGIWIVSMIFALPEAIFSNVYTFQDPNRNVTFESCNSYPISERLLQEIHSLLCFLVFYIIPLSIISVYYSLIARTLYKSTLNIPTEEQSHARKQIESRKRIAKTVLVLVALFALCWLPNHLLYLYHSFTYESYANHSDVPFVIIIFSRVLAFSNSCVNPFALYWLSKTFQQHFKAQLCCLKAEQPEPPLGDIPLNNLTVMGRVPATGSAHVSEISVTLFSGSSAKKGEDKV

[3] = biological target: T3, Bombesin receptor subtype-3 (Homo sapiens, UniProt P32247); assay: Agonistic activity at human BRS3 expressed in HEK293AEO cells by aequorin bioluminescence assay; type: functional, cell-based
T3 sequence (P32247 whole entry): T1 sequence (whole entry)

[4] = biological target: T4, Bombesin receptor subtype-3 (Mus musculus) (UniProt O54798); assay: Agonistic activity at mouse BRS3 expressed in HEK293AEO cells at 10 uM by aequorin bioluminescence assay relative to dY peptide; type: functional, cell-based
T4 sequence (whole entry): T2 sequence (O54798 whole entry)

[5] = Volume of distribution at steady state in Sprague-Dawley rat at 1 mg/kg, iv and 4 mg/kg, po; type: ADME, organism-based; details: in vivo, read-out: Vdss
How it was run: (§1)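 Sprague-Dawley rats given compound as solution in EtOH/PEG400/water (10:40:50), 1 mg/kg iv and 4 mg/kg po; clearance, steady-state volume of distribution, half-life, oral bioavailability and dose-normalised AUC derived.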

[6] = Half life in Sprague-Dawley rat at 1 mg/kg, iv and 4 mg/kg, po; type: ADME, organism-based; details: in vivo; how it was run: as §1
[7] = Clearance in Sprague-Dawley rat at 1 mg/kg, iv and 4 mg/kg, po; type: ADME, organism-based; details: in vivo; how it was run: as §1
[8] = Oral bioavailability in Sprague-Dawley rat at 4 mg/kg; type: ADME, organism-based; details: in vivo; how it was run: as §1

Activity [1] [%]	EC50 [2] [nM]	EC50 [3] [nM]	Activity [4] [%]	Vd [5] [L/kg]	half-life [6] [h]	clearance [7] [mL/min/kg]	bioavailability [8] [%]	Structure (SMILES)
105	7.1	588	99	–	–	–	–	O=C(O)c1ccccc1-c1ccc(CCc2ncc(CC3CCC3)[nH]2)cc1
51	642	5480	139	–	–	–	–	N#Cc1ccccc1Cc1cnc(CCc2ccc(-c3ccccc3C(=O)O)cc2)[nH]1
96	72	1000	144	–	–	–	–	O=C(O)c1ccccc1-c1ccc(CCc2ncc(CC3CC3)[nH]2)cc1
44	513	5360	88	–	–	–	–	COc1ccc(Cc2cnc(CCc3ccc(-c4ccccc4C(=O)O)cc3)[nH]2)cc1
88	162	2660	120	–	–	–	–	Cc1ccc(Cc2cnc(CCc3ccc(-c4ccccc4C(=O)O)cc3)[nH]2)cc1
100	22	292	109	–	–	–	–	O=C(O)c1ccccc1-c1ccc(CCc2ncc(Cc3ccccc3Cl)[nH]2)cc1
93	9.3	127	106	–	–	–	–	Cc1ccccc1Cc1cnc(CCc2ccc(-c3ccccc3C(=O)O)cc2)[nH]1
25	723	5890	85	–	–	–	–	N#Cc1ccc(Cc2cnc(CCc3ccc(-c4ccccc4C(=O)O)cc3)[nH]2)cc1
84	50	1600	104	–	–	–	–	O=C(O)c1ccccc1-c1ccc(CCc2ncc(Cc3ccc(F)cc3)[nH]2)cc1
87	75	4310	89	–	–	–	–	Cc1cccc(Cc2cnc(CCc3ccc(-c4ccccc4C(=O)O)cc3)[nH]2)c1
109	11	205	111	–	–	–	–	O=C(O)c1ccccc1-c1ccc(CCc2ncc(Cc3ccccc3)[nH]2)cc1
–	872	4950	–	–	–	–	–	O=C(O)c1ccccc1-c1ccc(CCc2nc(-c3ccccc3)c[nH]2)cc1
73	79	4120	80	–	–	–	–	COc1cccc(Cc2cnc(CCc3ccc(-c4ccccc4C(=O)O)cc3)[nH]2)c1
107	7.9	159	108	–	–	–	–	O=C(O)c1ccccc1-c1ccc(CCc2ncc(Cc3cccc(F)c3)[nH]2)cc1
78	93	2710	116	0.1	1.56	1.3	16	CCCCc1cnc(CCc2ccc(-c3ccccc3C(=O)O)cc2)[nH]1
95	20	812	102	–	–	–	–	N#Cc1cccc(Cc2cnc(CCc3ccc(-c4ccccc4C(=O)O)cc3)[nH]2)c1
91	31	825	98	–	–	–	–	O=C(O)c1ccccc1-c1ccc(CCc2ncc(Cc3cccc(Cl)c3)[nH]2)cc1
88	163	1720	101	–	–	–	–	COc1ccccc1Cc1cnc(CCc2ccc(-c3ccccc3C(=O)O)cc2)[nH]1
30	–	–	101	–	–	–	–	O=C(O)c1ccccc1-c1ccc(CCc2ncc(-c3ccccc3)[nH]2)cc1
86	174	1320	89	–	–	–	–	O=C(O)c1ccccc1-c1ccc(CCc2ncc(CCc3ccccc3)[nH]2)cc1
89	102	2290	105	–	–	–	–	O=C(O)c1ccccc1-c1ccc(CCc2ncc(Cc3ccc(Cl)cc3)[nH]2)cc1
108	9.5	177	121	–	–	–	–	O=C(O)c1ccccc1-c1ccc(CCc2ncc(Cc3ccccc3F)[nH]2)cc1
104	8	87	110	–	–	–	–	O=C(O)c1ccccc1-c1ccc(CCc2ncc(Cc3cccc(F)c3F)[nH]2)cc1

Further lines, the compound ahead of its results:

Structure (SMILES)	Activity [1] [%]	EC50 [2] [nM]	EC50 [3] [nM]	Activity [4] [%]	Vd [5] [L/kg]	half-life [6] [h]	clearance [7] [mL/min/kg]	bioavailability [8] [%]
O=C(O)c1ccccc1-c1ccc(CCc2ncc(CC3CCOCC3)[nH]2)cc1	96	23	338	106	–	–	–	–
CCC(C)(C)Cc1c[nH]c(CCc2ccc(-c3ccccc3C(=O)O)cc2)n1	101	9.6	25	94	–	–	–	–
CC(C)(C)CCc1cnc(CCc2ccc(-c3ccccc3C(=O)O)cc2)[nH]1	102	6.2	39	99	–	–	–	–
CCC(C)(CC)Cc1cnc(CCc2ccc(-c3ccccc3C(=O)O)cc2)[nH]1	97	30	76	116	–	–	–	–
CCCCc1cnc(C(Cc2ccc(-c3ccccc3C(=O)O)cc2)C(C)C)[nH]1 (stereo not drawn)	60	2240	4620	87	–	–	–	–
CCCCc1cnc(/C=C/c2ccc(-c3ccccc3C(=O)O)cc2)[nH]1	8	10000	4380	39	–	–	–	–
O=C(O)c1ccccc1-c1ccc(CCc2ncc(CC3CCCCC3)[nH]2)cc1	104	7.3	41	102	–	–	–	–
O=C(O)c1ccccc1-c1ccc(CCc2ncc(CC3CCCC3)[nH]2)cc1	102	7.9	133	94	–	–	–	–
CCCCc1cnc(C(CCCC)Cc2ccc(-c3ccccc3C(=O)O)cc2)[nH]1 (stereo not drawn)	66	527	2660	96	–	–	–	–
CCCCc1cnc(CCCc2ccc(-c3ccccc3C(=O)O)cc2)[nH]1	54	382	5600	101	–	–	–	–
CCCCc1cnc(C(C)Cc2ccc(-c3ccccc3C(=O)O)cc2)[nH]1 (stereo not drawn)	79	184	2760	110	–	–	–	–
CCCCc1cnc(C(CC)Cc2ccc(-c3ccccc3C(=O)O)cc2)[nH]1 (stereo not drawn)	76	340	2720	104	–	–	–	–
CCCCc1cnc(C(CCC)Cc2ccc(-c3ccccc3C(=O)O)cc2)[nH]1 (stereo not drawn)	96	165	1180	102	–	–	–	–
CCCCc1cnc(Cc2ccc(-c3ccccc3C(=O)O)cc2)[nH]1	0	> 10000	> 10000	0	–	–	–	–
CC(C)CCc1cnc(CCc2ccc(-c3ccccc3C(=O)O)cc2)[nH]1	112	10	119	111	–	–	–	–
CC(C)(C)c1cnc(CCc2ccc(-c3ccccc3C(=O)O)cc2)[nH]1	45	2740	4330	108	–	–	–	–
O=C(O)c1ccccc1-c1ccc(CCc2ncc(CC3CCCCCC3)[nH]2)cc1	106	5.7	88	102	–	–	–	–
O=C(O)c1ccccc1-c1ccc(CCc2ncc(CCC3CCCCC3)[nH]2)cc1	94	33	642	101	–	–	–	–
O=C(O)c1ccccc1-c1ccc(CCc2ncc(C3CCCCC3)[nH]2)cc1	102	14.7	375	116	–	–	–	–

From ChEMBL document CHEMBL1155395, “Discovery of substituted biphenyl imidazoles as potent, bioavailable bombesin receptor subtype-3 agonists” (Bioorg Med Chem Lett, 2010)
